The values that follow come from ChEMBL document CHEMBL6134769, “Discovery of N-substituted-2-oxoindolin benzoylhydrazines as c-MET/SMO modulators in EGFRi-resistant non-small cell lung cancer” (RSC Med Chem, 2025).

The target in assay [1] is T1, Protein smoothened (Homo sapiens, UniProt Q99835). Briefly: Inhibition of SMO in human PC9-OR cells assessed as reduction in GLI1 expression at antiproliferative IC50 measured after 72 hrs by Western blot analysis. It counts as functional, cell-based. Background: In western blotting, separated proteins are transferred to a membrane and probed.
The target of assay [2] is Platelet-derived growth factor receptor alpha (Homo sapiens) (UniProt P16234). In words: Inhibition of human N-terminal GST-fused PDGFRalpha cytoplasmic domain (550 to 1089 (end)residues) expressed in baculovirus expression system at 20 uM measured after 1 hr in presence of peptide substrate and ATP by off-chip mobility shift assay relative to control. Put shortly: (§1)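 Off-chip mobility shift assay. Product and substrate peptides were separated; activity was taken as P/(P+S). Complete reaction was set as 0% inhibition and enzyme-free background as 100%. Run in triplicate, mean ± SD.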

For assay [3], the target named is T1, Protein smoothened. In words: Displacement of [3H]-cyclopamine from SMO receptor (unknown origin) expressed in HEK293T cell membranes measured after 4 hrs by liquid scintillation spectrometry. The arrangement: species or system Cell membrane. In short, it runs like this:
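Incubation of 15 μg HEK293T-WT SMO membranes (Kd 20 nM, Bmax 6.2 pmol/mg) with 25 nM [3H]-cyclopamine and varied compound, 4 h at RT, in 50 mM HEPES, 5 mM MgCl2, 0.02% BSA. Nonspecific binding was taken with 25 μM compound plus vismodegib. Bound ligand was separated on PEI-soaked GF/C filters, washed with ice-cold PBS/0.01% Triton X-100, and counted by scintillation; IC50 converted to Ki by Cheng–Prusoff.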
A general note: Displacement assays read how much labelled ligand stays bound in the presence of the test substance.

Assay [4] addresses Tyrosine-protein kinase SYK (Homo sapiens) (UniProt P43405). In words: Inhibition of human full-length N-terminal GST-fused SYK (1 to 635 (end)residues) expressed in baculovirus expression system at 20 uM measured after 1 hr in presence of peptide substrate and ATP by off-chip mobility shift assay relative to control. In short, it runs like this:
as §1

Assay [5] addresses Angiopoietin-1 receptor (Homo sapiens) (UniProt Q02763). In words: Inhibition of human N-terminal GST-fused TIE2 cytoplasmic domain (771 to 1124 (end)residues) expressed in baculovirus expression system at 20 uM measured after 1 hr in presence of peptide substrate and ATP by off-chip mobility shift assay relative to control. Put shortly: as §1
Assay [6] deals with T2, Tyrosine-protein kinase JAK3 (Homo sapiens) (UniProt P52333).
T2 sequence (whole entry): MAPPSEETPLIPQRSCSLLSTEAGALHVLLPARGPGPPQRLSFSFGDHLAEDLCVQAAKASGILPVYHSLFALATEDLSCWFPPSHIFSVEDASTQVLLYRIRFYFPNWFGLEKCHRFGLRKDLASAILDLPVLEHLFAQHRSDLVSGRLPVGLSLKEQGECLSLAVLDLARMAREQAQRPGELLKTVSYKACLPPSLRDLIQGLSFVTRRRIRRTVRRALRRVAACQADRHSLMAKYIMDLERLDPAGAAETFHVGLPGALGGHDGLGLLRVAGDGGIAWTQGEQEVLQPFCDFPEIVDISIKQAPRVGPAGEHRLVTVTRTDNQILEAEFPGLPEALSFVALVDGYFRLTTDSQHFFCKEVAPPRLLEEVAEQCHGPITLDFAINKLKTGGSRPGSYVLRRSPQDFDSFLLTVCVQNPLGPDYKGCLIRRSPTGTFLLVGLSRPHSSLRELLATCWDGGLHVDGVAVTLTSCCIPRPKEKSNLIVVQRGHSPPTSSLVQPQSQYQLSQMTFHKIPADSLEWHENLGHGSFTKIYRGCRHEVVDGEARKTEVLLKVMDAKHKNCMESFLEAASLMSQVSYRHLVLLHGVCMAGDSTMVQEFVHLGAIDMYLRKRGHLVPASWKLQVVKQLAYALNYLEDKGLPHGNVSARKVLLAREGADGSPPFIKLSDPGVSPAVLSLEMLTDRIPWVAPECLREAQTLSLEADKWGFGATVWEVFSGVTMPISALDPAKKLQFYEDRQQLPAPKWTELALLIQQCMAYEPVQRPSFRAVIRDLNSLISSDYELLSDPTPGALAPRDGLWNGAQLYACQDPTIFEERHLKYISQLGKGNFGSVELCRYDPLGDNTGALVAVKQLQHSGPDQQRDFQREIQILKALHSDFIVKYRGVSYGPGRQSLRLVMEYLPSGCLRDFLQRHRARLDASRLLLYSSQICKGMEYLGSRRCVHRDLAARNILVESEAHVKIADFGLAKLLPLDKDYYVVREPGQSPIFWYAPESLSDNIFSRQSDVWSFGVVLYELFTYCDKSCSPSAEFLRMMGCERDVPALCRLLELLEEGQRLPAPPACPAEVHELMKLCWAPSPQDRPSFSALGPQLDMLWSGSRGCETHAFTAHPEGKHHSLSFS
Briefly: Inhibition of human N-terminal His-tagged JAK3 catalytic domain (795 to 1124 (end)residues) expressed in baculovirus expression system at 20 uM measured after 1 hr in presence of peptide substrate and ATP by off-chip mobility shift assay relative to control. Put shortly:
as §1

In assay [7] the target is Ephrin type-A receptor 2 (Homo sapiens) (UniProt P29317). Briefly: Inhibition of EPHA2 (unknown origin) at 20 uM measured after 1 hr in presence of peptide substrate and ATP by off-chip mobility shift assay relative to control. Put shortly: as §1
Assay [8] has as its target Fibroblast growth factor receptor 1 (Homo sapiens) (UniProt P11362). In words: Inhibition of human N-terminal GST-fused FGFR1 cytoplasmic domain (398 to 822 (end)residues) expressed in baculovirus expression system at 20 uM measured after 1 hr in presence of peptide substrate and ATP by off-chip mobility shift assay relative to control. In short, it runs like this:
as §1

Assay [9] concerns the target Receptor-type tyrosine-protein kinase FLT3 (Homo sapiens) (UniProt P36888). In words: Inhibition of human N-terminal GST-fused FLT3 cytoplasmic domain (564 to 993 (end)residues) expressed in baculovirus expression system at 20 uM measured after 1 hr in presence of peptide substrate and ATP by off-chip mobility shift assay relative to control. In short, it runs like this:
as §1

The target of assay [10] is T1, Protein smoothened. In words: Inhibition of SMO in human HCC827 Gefitinib-resistant (GR) cells assessed as reduction in GLI1 expression at antiproliferative IC50 measured after 72 hrs by Western blot analysis. It counts as functional, cell-based. To be noted: HCC827 Gefitinib-resistant (GR) cell.

Active and inactive are the calls of the source. No cut-off for these calls is given here.

Chain of Platelet-derived growth factor receptor alpha (Homo sapiens) (P16234 whole entry, the tested form may be a part): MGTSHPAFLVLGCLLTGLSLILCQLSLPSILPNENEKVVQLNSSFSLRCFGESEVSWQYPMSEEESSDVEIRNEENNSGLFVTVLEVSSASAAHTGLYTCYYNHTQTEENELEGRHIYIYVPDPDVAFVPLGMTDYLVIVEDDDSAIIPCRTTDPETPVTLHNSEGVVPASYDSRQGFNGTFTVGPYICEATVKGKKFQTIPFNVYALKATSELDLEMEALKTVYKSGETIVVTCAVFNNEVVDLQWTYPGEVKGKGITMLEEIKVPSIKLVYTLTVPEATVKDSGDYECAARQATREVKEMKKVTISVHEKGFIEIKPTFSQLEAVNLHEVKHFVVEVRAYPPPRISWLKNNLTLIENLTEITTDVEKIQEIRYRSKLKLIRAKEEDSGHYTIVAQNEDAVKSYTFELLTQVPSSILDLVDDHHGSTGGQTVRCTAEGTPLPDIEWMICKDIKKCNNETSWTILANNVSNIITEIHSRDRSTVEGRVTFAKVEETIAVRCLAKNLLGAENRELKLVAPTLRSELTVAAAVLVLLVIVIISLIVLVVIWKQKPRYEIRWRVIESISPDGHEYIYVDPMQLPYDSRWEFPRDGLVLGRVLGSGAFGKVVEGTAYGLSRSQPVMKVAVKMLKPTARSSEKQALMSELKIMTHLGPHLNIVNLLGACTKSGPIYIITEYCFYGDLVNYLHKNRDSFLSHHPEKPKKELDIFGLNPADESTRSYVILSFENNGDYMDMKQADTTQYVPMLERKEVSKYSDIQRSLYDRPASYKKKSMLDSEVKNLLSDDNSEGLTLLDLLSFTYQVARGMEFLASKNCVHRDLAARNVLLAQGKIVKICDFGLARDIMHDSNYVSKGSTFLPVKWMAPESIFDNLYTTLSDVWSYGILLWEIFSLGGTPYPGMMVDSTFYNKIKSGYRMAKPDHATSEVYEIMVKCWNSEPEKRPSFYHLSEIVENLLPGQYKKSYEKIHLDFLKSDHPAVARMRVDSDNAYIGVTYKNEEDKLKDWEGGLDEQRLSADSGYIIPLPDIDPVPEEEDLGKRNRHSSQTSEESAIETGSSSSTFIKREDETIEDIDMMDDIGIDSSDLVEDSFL
Chain of Ephrin type-A receptor 2 (Homo sapiens) (P29317 whole entry, the tested form may be a part): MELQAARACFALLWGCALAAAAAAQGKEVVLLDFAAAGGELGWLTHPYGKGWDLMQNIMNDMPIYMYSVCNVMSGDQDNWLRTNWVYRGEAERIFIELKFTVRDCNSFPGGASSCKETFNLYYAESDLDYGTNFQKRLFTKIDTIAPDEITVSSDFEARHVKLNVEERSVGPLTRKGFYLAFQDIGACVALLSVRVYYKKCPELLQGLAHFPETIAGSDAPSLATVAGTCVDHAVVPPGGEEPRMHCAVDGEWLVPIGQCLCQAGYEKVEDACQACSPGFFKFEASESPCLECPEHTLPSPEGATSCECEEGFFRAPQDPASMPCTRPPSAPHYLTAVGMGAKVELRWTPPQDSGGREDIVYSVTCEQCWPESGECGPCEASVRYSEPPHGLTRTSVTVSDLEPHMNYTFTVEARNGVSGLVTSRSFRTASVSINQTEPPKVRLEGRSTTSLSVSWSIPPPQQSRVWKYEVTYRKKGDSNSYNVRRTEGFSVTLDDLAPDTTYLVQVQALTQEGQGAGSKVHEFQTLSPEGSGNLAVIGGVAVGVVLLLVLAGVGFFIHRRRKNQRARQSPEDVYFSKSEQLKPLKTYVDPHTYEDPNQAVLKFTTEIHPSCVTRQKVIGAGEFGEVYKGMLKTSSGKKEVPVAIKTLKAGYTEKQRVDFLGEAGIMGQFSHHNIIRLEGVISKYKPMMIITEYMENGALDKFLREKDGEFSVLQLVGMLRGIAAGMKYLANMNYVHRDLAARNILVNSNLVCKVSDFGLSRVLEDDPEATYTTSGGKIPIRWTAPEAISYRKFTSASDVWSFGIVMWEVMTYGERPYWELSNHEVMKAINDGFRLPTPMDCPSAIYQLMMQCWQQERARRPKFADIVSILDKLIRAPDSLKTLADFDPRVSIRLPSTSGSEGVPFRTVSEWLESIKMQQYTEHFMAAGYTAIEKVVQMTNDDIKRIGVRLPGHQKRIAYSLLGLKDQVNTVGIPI
T1 sequence (Q99835 whole entry, the tested form may be a part): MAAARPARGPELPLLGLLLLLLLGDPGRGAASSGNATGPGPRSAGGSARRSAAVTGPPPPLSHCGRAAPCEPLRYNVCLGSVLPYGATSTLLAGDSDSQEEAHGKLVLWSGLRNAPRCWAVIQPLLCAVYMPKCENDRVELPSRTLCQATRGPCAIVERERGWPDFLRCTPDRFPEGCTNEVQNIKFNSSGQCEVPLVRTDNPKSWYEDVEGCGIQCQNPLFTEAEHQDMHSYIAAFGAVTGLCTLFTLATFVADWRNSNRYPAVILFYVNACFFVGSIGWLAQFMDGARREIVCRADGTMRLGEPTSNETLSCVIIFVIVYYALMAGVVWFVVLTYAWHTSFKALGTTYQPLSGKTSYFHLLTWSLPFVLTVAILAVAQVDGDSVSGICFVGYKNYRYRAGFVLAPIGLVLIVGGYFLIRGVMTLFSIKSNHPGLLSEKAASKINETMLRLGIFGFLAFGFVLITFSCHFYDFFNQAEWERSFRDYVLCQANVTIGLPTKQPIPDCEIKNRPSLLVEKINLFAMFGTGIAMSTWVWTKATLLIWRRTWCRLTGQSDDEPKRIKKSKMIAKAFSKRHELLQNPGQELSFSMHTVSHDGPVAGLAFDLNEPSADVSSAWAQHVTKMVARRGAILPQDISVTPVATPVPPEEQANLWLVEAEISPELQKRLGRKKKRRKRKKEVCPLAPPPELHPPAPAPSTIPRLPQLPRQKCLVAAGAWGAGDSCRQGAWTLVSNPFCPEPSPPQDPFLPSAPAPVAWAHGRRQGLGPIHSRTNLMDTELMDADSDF
Chain of Fibroblast growth factor receptor 1 (Homo sapiens) (P11362 22-822 limits assumed): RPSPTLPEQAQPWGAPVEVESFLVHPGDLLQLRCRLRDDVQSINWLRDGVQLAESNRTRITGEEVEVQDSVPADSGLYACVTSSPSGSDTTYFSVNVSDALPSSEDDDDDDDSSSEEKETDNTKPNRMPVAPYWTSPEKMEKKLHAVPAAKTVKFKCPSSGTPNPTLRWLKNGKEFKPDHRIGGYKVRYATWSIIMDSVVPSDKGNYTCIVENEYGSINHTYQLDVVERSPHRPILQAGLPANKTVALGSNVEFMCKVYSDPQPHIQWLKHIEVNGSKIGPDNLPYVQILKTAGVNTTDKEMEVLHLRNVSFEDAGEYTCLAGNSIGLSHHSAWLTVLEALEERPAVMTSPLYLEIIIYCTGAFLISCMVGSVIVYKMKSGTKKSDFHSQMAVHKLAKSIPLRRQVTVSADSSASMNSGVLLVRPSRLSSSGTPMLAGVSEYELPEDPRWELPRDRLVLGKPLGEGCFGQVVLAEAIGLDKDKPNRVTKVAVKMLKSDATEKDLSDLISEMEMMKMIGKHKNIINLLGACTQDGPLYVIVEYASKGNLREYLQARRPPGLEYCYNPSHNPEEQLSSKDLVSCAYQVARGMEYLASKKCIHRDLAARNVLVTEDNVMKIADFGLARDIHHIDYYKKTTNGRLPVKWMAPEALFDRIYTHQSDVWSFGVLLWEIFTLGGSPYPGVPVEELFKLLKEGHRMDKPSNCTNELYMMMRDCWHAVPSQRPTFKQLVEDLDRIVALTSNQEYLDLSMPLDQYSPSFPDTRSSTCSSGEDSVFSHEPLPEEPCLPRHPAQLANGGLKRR
Chain of Receptor-type tyrosine-protein kinase FLT3 (Homo sapiens) (P36888 whole entry, the tested form may be a part): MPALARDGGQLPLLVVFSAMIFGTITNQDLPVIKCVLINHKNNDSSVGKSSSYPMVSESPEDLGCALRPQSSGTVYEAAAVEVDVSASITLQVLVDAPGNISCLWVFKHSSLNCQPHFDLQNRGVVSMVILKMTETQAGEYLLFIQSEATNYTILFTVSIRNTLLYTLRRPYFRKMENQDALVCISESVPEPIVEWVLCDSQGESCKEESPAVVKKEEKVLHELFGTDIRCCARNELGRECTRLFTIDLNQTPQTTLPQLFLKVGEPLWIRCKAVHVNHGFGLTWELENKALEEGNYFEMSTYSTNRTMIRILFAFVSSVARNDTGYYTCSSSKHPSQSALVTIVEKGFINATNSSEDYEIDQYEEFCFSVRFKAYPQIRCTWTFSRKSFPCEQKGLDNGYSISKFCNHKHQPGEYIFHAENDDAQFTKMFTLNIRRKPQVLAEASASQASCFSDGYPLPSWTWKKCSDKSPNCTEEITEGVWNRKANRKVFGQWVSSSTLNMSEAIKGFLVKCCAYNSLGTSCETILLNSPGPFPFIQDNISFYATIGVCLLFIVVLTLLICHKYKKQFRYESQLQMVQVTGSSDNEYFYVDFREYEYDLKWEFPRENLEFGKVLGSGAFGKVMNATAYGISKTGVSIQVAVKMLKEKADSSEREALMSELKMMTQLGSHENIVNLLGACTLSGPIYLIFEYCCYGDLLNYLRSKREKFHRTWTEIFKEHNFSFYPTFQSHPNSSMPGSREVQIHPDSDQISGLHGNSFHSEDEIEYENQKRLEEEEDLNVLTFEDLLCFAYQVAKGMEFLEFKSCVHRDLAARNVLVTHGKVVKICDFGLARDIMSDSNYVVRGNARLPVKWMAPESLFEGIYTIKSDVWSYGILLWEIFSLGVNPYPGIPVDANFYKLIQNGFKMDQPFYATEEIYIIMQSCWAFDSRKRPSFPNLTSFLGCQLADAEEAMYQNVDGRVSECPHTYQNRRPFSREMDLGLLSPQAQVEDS

One may read the inhibition as how much of the control response was suppressed. One may read the Ki as a dissociation constant, usually derived from enzyme kinetics or from competition with a known ligand. Lower therefore signals tighter binding. Take `Cc1ccc(NC(=O)CN2C(=O)/C(=N\NC(=O)c3cc(Br)ccc3O)c3ccc(Cl)cc32)cc1`: the inhibition entry at Protein smoothened [1] is “Active”. Further, the inhibition is 56.5% in [2]; 49.4% in assay [4]; 76.7% in assay [5]; 76.6% in assay [6]; 62.5% in [7]; 71.8% in assay [8]. Moreover, the inhibition in [9] is 71.9%. At Protein smoothened [3], this molecule showed a Ki of 28 nM. The “GLI1 expression reduction (qualitative)” value on Protein smoothened [10] is “Active”.

Take `Cc1ccc(NC(=O)CN2C(=O)/C(=N\NC(=O)c3cc(Br)ccc3O)c3ccc(Br)cc32)cc1`: the inhibition result on Protein smoothened [1] was “Active”. Further, the inhibition worked out at 56.7% in assay [2]; 54.1% in assay [4]; 76.7% in assay [5]; 72.4% in [6]; 69.2% in [7]; 71.4% in assay [8]. Besides, in assay [9], the inhibition is 72.6%. This molecule also yielded a Ki on Protein smoothened [3] of 11 nM. Also, at Protein smoothened [10], the “GLI1 expression reduction (qualitative)” value is “Active”.

In the case of `Cc1ccc(NC(=O)CN2C(=O)/C(=N\NC(=O)c3cc(Br)ccc3O)c3ccccc32)cc1`, the inhibition entry at Protein smoothened [1] is “Active”. The inhibition in [2] is 76.2%; in [4], 91.9%; in assay [5], 93.1%; in assay [6], 83.8%; in assay [7], 95%; in [8], 91.7%. The inhibition in [9] came to 89.7%. This molecule had a Ki at Protein smoothened [3] of 185 nM. Further, the “GLI1 expression reduction (qualitative)” value on Protein smoothened [10] is “Active”.

As to `O=C(CN1C(=O)/C(=N\NC(=O)c2cc(Br)ccc2O)c2c(Br)cccc21)Nc1ccc([N+](=O)[O-])cc1`, the inhibition result on Protein smoothened [1] is “Active”. Further, the inhibition came out at 63.3% in [2]; 89.7% in assay [4]; 89.5% in assay [5]; 78.9% in [6]; 71.5% in assay [7]; 81.6% in assay [8]. The inhibition in assay [9] is 55.8%. Also, on Protein smoothened [3], the Ki worked out at 9 nM. Also, the “GLI1 expression reduction (qualitative)” value at Protein smoothened [10] is “Active”.
